From ChEMBL document CHEMBL3603821, “Optimization of N-aryl-6-methoxy-1,2,3,4-tetrahydroquinolines as tubulin polymerization inhibitors” (Bioorg Med Chem, 2015) come the findings set out here.

Series [1] has as its system A549. The series can be described thus: Antiproliferative activity against human A549 cells assessed as cell growth inhibition by SRB assay. The class given is functional. The method, boiled down:
(§1)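 SRB assay in a human tumor cell line panel (A-549 lung, KB nasopharyngeal, P-glycoprotein-overexpressing KBvin, DU145 prostate).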
For orientation: In SRB staining, fixed cells bind dye roughly in proportion to their protein.

Series [2] deals with KB. The experiment in a line: Antiproliferative activity against human KB cells assessed as cell growth inhibition by SRB assay. The class given is functional.
Series [3] can be described thus: Antiproliferative activity against human vincristine-resistant KBVIN cells expressing P-glycoprotein assessed as cell growth inhibition by SRB assay. The class given is functional. The method, boiled down:
as §1

For series [4], the system named is DU-145. The series can be described thus: Antiproliferative activity against human DU145 cells assessed as cell growth inhibition by SRB assay. The format is functional. The method, boiled down: as §1
In series [5] the target is Tubulin. The series can be described thus: Inhibition of tubulin (unknown origin) assembly pre-incubated for 15 mins before GTP addition measured after 20 mins by turbidimetry. The format is protein-complex assay, Homo sapiens.
Series [6] concerns the target T1, Tubulin (Homo sapiens) (UniProt P68371+Q9H4B7+P0DPH7+P68366+Q13509+Q71U36+P04350+Q3ZCM7+P07437+P68363+Q9BQE3+Q6PEY2+Q13885+Q9BVA1+Q9BUF5). The series can be described thus: Displacement of [3H]-colchicine from tubulin (unknown origin) at 5 uM after 10 mins. The format is protein-complex assay. The essentials: (§2)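 Radioligand binding competition: 1.0 μM tubulin incubated with 5.0 μM [3H]colchicine plus inhibitor at 5.0 or 1.0 μM for 10 min at 37 °C. At that point control binding is about 40–60% of maximum. Result is percent inhibition of colchicine binding ± SD.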

The target of series [7] is T1, Tubulin (Homo sapiens). The experiment in a line: Displacement of [3H]-colchicine from tubulin (unknown origin) at 1 uM after 10 mins. The class given is protein-complex assay. The method, boiled down: as §2
In general terms: Displacement assays read how much labelled ligand stays bound in the presence of the test substance.

Series [8] in a line: Aqueous solubility of the compound at pH 7.4 by HPLC-UV method. The class given is physicochemical. The settings on record: buffer.
Series [9] in a line: Octanol/water partition coefficient, log P of the compound after 24 hrs by HPLC analysis. The class given is physicochemical. The essentials: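 Log P measured at pH 7.4 with HPLC-UV on a C18 column (4.6 × 150 mm, 5 μm). Eluent MeOH/water 80:20 containing 0.04% ammonium acetate, run at 0.8 mL/min, with detection at 254 nm. Value given as mean ± SD of three separate experiments.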

≈ marks a conversion by molar mass, not a printed value.

As for `COc1ccc2c(c1)CCCN2c1cncc2ccccc12`, the concentration for 50% growth inhibition (GI50) (as a rule, the concentration that inhibits growth by half) in [1] stood at 1950 nM; in series [2], 1480 nM; in [3], 1540 nM; in series [4], 920 nM. In series [5], the midpoint of inhibition, the IC50, lay at 3300 nM. The inhibition – broadly, the change of the read-out against control, counted positive when it falls – in series [6] turned out to be 39%.
Take `COc1ccc2c(c1)CCCN2c1nc(OC)nc2ccccc12`: the GI50 in [1] turned out to be 24 nM; in series [2] it was 26 nM; in series [3], 30 nM; in series [4] it was 21 nM.
As for `COc1ccc2c(c1)CCCN2c1nc(NCCCO)nc2ccccc12`, the GI50 is 16 nM in [1], 18 nM in series [2], 19 nM in series [3] and 20 nM in [4]. In [5], inhibition was half-maximal at 850 nM (IC50). Also, the inhibition worked out at 78% in [6] and 49% in [7]. Besides, in series [8], the solubility – broadly, how much of the substance goes into solution per volume – was determined as 75.6 µg/mL (≈ 207 µM). Besides, the logP – broadly, a log measure of how a compound divides between an organic and an aqueous phase – in series [9] was determined as 3.43.
Consider `COc1ccc2c(c1)CCCN2c1nc(F)nc2[nH]cnc12`, for which the concentration for 50% growth inhibition (GI50) in series [1] was 23600 nM; in [2] it was over 33000 nM; in [3], 27100 nM; in series [4] it was 25500 nM.
The matching figures for `COc1ccc2c(c1)CCCN2c1nc(N(C)C)nc2ccccc12`: 170 nM, 140 nM, 200 nM and 150 nM.
As for `CC(=O)O[C@H]1C(=O)[C@@]2(C)[C@H]([C@H](OC(=O)c3ccccc3)[C@]3(O)C[C@H](OC(=O)[C@H](O)[C@@H](NC(=O)c4ccccc4)c4ccccc4)C(C)=C1C3(C)C)[C@]1(OC(C)=O)CO[C@@H]1C[C@@H]2O` [PACLITAXEL], the GI50 is 7.6 nM in series [1], 6.4 nM in series [2], 1210 nM in [3] and 6 nM in series [4].
On to `COc1ccc2c(c1)CCCN2c1nccc2ccccc12`, for which the 50% growth inhibitory concentration (GI50) in [1] was 2080 nM; in series [2], 1720 nM; in series [3], 1640 nM; in [4], 1470 nM. Also, the midpoint of inhibition in series [5], the IC50, lay at 2600 nM. Also, the inhibition in series [6] stood at 37%.
Regarding `COc1ccc2c(c1)CCCN2c1nc(NC2CCCC2)nc2ccccc12`, the GI50 in [1] turned out to be 1340 nM; in series [2] it was 1190 nM; in [3], 1420 nM; in series [4], 1290 nM. In [5], the midpoint of inhibition, the IC50, lay at 5700 nM. The inhibition in series [6] was found to be 29%.
Consider `COc1ccc2c(c1)CCCN2c1nc(N)nc2[nH]cnc12`, for which the GI50 amounted to 19400 nM in series [1], 17500 nM in series [2], 18900 nM in [3] and 18000 nM in series [4].
As for `COc1ccc(/C=C\c2cc(OC)c(OC)c(OC)c2)cc1O` [COMBRETASTATIN A4], the figures for the GI50 in series [1], in [2] and in series [3] were 84.1 nM, 3.6 nM and 1.2 nM, respectively.
On to `COc1ccc2c(c1)CCCN2c1ncnc2ccccc12`, for which the figures for the GI50 in series [1], in series [2] and in series [3] were 18 nM, 14 nM and 19 nM, respectively. In series [5], the half-inhibitory concentration (IC50) – broadly, the midpoint of a concentration-inhibition curve – was determined as 1300 nM. Besides, the inhibition in series [6] was determined as 91%; in [7] it was 69%.
As to `COc1ccc2c(c1)CCCN2c1ncnc2[nH]cnc12`, the GI50 in series [1], in series [2], in series [3] and in [4] was over 35000 nM each time.
On to `COc1ccc2c(c1)CCCN2c1nc(NC2CC2)nc2ccccc12`, for which the 50% growth inhibitory concentration (GI50) in series [1] stood at 16 nM; in series [2] it was 13 nM; in [4], 16 nM. The IC50 in [5] turned out to be 1300 nM. Further, the inhibition in series [6] turned out to be 89%; in series [7], 56%. In [8], this molecule had a solubility of 2.55 µg/mL (≈ 7.36 µM). Besides, the logP in series [9] stood at 4.13.
As for `COc1ccc2c(c1)CCCN2c1cccc2cccnc12`, the GI50 in [1] came to 12100 nM; in series [2], 16200 nM; in series [3] it was 8710 nM; in series [4], 12800 nM. This molecule gave an IC50 in series [5] of over 20000 nM.
`COc1ccc2c(c1)CCCN2c1ccnc2ccccc12`: the 50% growth inhibitory concentration (GI50) was found to be 200 nM in series [1], 160 nM in series [2], 180 nM in [3] and 180 nM in [4].
